Reference: ChEMBL document CHEMBL1152990, “The mechanism of action of beta-D-2'-deoxy-2'-fluoro-2'-C-methylcytidine involves a second metabolic pathway leading to beta-D-2'-deoxy-2'-fluoro-2'-C-methyluridine 5'-triphosphate, a potent inhibitor of the hepatitis C virus RNA-dependent RNA polymerase” (Antimicrob Agents Chemother, 2008)

Key:
[1] = Drug metabolism in HCV subgenomic replicon RNA-containing human HuH7 cells assessed as PSI-6130 nucleotide triphosphate level per 10 '6 cells at 5 uM after 48 hrs by HPLC analysis in absence of DCTD inhibitor zedularine; assay type: ADME, cell-based; conditions: huh-7, 48 h
Outline: (§1)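 Clone A Huh-7 replicon cells were grown overnight in DMEM with 10% FBS. They were then exposed to 5 μM [3H]PSI-6130 with 0, 50 or 100 μM zebularine for 48 h at 37°C. Cells were washed, trypsinized, counted and extracted in cold 60% methanol. Nucleotides were separated by SAX HPLC (0–100% buffer B over 90 min) with radiometric flow detection.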

[2] = Drug metabolism in HCV subgenomic replicon RNA-containing human HuH7 cells assessed as PSI-6130 nucleotide triphosphate level per 10 '6 cells at 5 uM after 48 hrs by HPLC analysis in presence of 50 uM DCTD inhibitor zedularine; assay type: ADME, cell-based; conditions: huh-7, 48 h; outline: as §1
[3] = Cytotoxicity against HCV subgenomic replicon RNA-containing human HuH7 cells at > 400 uM; assay type: cell-based; conditions: huh-7
[4] = Drug metabolism in HCV subgenomic replicon RNA-containing human HuH7 cells assessed as RO2433 nucleotide monophosphate level per 10 '6 cells at 5 uM after 48 hrs by HPLC analysis in presence of 100 uM DCTD inhibitor zedularine; assay type: ADME, cell-based; conditions: huh-7, 48 h; outline: as §1
[5] = Drug metabolism in HCV subgenomic replicon RNA-containing human HuH7 cells assessed as PSI-6130 nucleotide diphosphate level per 10 '6 cells at 5 uM after 48 hrs by HPLC analysis in presence of 50 uM DCTD inhibitor zedularine; assay type: ADME, cell-based; conditions: huh-7, 48 h; outline: as §1
[6] = Drug metabolism in HCV subgenomic replicon RNA-containing human HuH7 cells assessed as PSI-6130 nucleotide triphosphate level per 10 '6 cells at 5 uM after 48 hrs by HPLC analysis in presence of 100 uM DCTD inhibitor zedularine; assay type: ADME, cell-based; conditions: huh-7, 48 h; outline: as §1
[7] = Drug metabolism in HCV subgenomic replicon RNA-containing human HuH7 cells assessed as RO2433 nucleotide triphosphate level per 10 '6 cells at 5 uM after 48 hrs by HPLC analysis in presence of 100 uM DCTD inhibitor zedularine; assay type: ADME, cell-based; conditions: huh-7, 48 h; outline: as §1
[8] = system: Hepatitis C virus; assay: Antiviral activity against wild type HCV infected in human HuH7 cells assessed as inhibition of viral RNA replication after 4 days by replicon assay; assay type: functional, Hepacivirus hominis; conditions: Huh-7, 96 h
Outline: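 Wild-type HCV subgenomic replicon Huh-7 cells (clone A) were plated at 1,500 cells/well in G418-free medium with threefold serial compound dilutions and incubated for 4 days at 37°C, 5% CO2. Replicon RNA was extracted and measured by single-step multiplex RT-PCR. Activity was calculated as the CT shift from the no-drug control, with EC90 derived.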

[9] = Drug metabolism in HCV subgenomic replicon RNA-containing human HuH7 cells assessed as PSI-6130 nucleotide diphosphate level per 10 '6 cells at 5 uM after 48 hrs by HPLC analysis in absence of DCTD inhibitor zedularine; assay type: ADME, cell-based; conditions: huh-7, 48 h; outline: as §1
[10] = Drug metabolism in HCV subgenomic replicon RNA-containing human HuH7 cells assessed as PSI-6130 nucleotide diphosphate level per 10 '6 cells at 5 uM after 48 hrs by HPLC analysis in presence of 100 uM DCTD inhibitor zedularine; assay type: ADME, cell-based; conditions: huh-7, 48 h; outline: as §1
[11] = Drug metabolism in HCV subgenomic replicon RNA-containing human HuH7 cells assessed as RO2433 nucleotide diphosphate level at 5 uM after 48 hrs by HPLC analysis in presence of 100 uM DCTD inhibitor zedularine; assay type: ADME, cell-based; conditions: huh-7, 48 h; outline: as §1
[12] = Drug metabolism in HCV subgenomic replicon RNA-containing human HuH7 cells assessed as PSI-6130 nucleotide monophosphate level per 10 '6 cells at 5 uM after 48 hrs by HPLC analysis in presence of 100 uM DCTD inhibitor zedularine; assay type: ADME, cell-based; conditions: huh-7, 48 h; outline: as §1
[13] = Drug metabolism in HCV subgenomic replicon RNA-containing human HuH7 cells assessed as RO2433 nucleotide monophosphate level per 10 '6 cells at 5 uM after 48 hrs by HPLC analysis in absence of DCTD inhibitor zedularine; assay type: ADME, cell-based; conditions: huh-7, 48 h; outline: as §1
[14] = Drug metabolism in HCV subgenomic replicon RNA-containing human HuH7 cells assessed as PSI-6130 nucleotide monophosphate level per 10 '6 cells at 5 uM after 48 hrs by HPLC analysis in presence of 50 uM DCTD inhibitor zedularine; assay type: ADME, cell-based; conditions: huh-7, 48 h; outline: as §1
[15] = Drug metabolism in HCV subgenomic replicon RNA-containing human HuH7 cells assessed as RO2433 nucleotide monophosphate level per 10 '6 cells at 5 uM after 48 hrs by HPLC analysis in presence of 50 uM DCTD inhibitor zedularine; assay type: ADME, cell-based; conditions: huh-7, 48 h; outline: as §1
[16] = Drug metabolism in HCV subgenomic replicon RNA-containing human HuH7 cells assessed as PSI-6130 nucleotide monophosphate level per 10 '6 cells at 5 uM after 48 hrs by HPLC analysis in absence of DCTD inhibitor zedularine; assay type: ADME, cell-based; conditions: huh-7, 48 h; outline: as §1
[17] = Drug metabolism in HCV subgenomic replicon RNA-containing human HuH7 cells assessed as RO2433 nucleotide diphosphate level per 10 '6 cells at 5 uM after 48 hrs by HPLC analysis in absence of DCTD inhibitor zedularine; assay type: ADME, cell-based; conditions: huh-7, 48 h; outline: as §1
[18] = Drug metabolism in HCV subgenomic replicon RNA-containing human HuH7 cells assessed as RO2433 nucleotide triphosphate level per 10 '6 cells at 5 uM after 48 hrs by HPLC analysis in absence of DCTD inhibitor zedularine; assay type: ADME, cell-based; conditions: huh-7, 48 h; outline: as §1
[19] = Drug metabolism in HCV subgenomic replicon RNA-containing human HuH7 cells assessed as RO2433 nucleotide diphosphate level per 10 '6 cells at 5 uM after 48 hrs by HPLC analysis in presence of 50 uM DCTD inhibitor zedularine; assay type: ADME, cell-based; conditions: huh-7, 48 h; outline: as §1
[20] = Drug metabolism in HCV subgenomic replicon RNA-containing human HuH7 cells assessed as RO2433 nucleotide triphosphate level per 10 '6 cells at 5 uM after 48 hrs by HPLC analysis in presence of 50 uM DCTD inhibitor zedularine; assay type: ADME, cell-based; conditions: huh-7, 48 h; outline: as §1
[21] = system: Hepatocyte; assay: Metabolic stability in human hepatocytes assessed as RO2433 triphosphate half life at 2 uM; assay type: ADME, cell-based, Liver
[22] = system: Hepatitis C virus; assay: Antiviral activity against wild type HCV infected in human HuH7 cells assessed as inhibition of viral RNA replication after 4 days by replicon assay in absence of DCTD inhibitor zedularine; assay type: functional, Hepacivirus hominis; conditions: Huh-7, 96 h
Outline: (§2)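 Clone A Huh-7 replicon cells at 1,500 cells/well, without G418. Threefold serial compound dilutions were given with or without 100 μM zebularine, for 4 days at 37°C in 5% CO2. Replicon RNA was quantified by single-step multiplex RT-PCR, and activity was taken as ΔCT relative to the no-drug control.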

[23] = system: Hepatitis C virus; assay: Antiviral activity against HCV harboring NS5B polymerase S282T mutation infected in human HuH7 cells assessed as inhibition of viral RNA replication after 4 days by replicon assay in absence of DCTD inhibitor zedularine; assay type: functional, Hepacivirus hominis; conditions: Huh-7, 96 h
Outline: (§3)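 Huh-7 clone A subgenomic replicon cells carrying NS5B S282T (selected by serial passage with 2′-C-methyladenosine) were seeded at 1,500 cells/well without G418. Threefold compound dilutions were added alone or with 100 μM zebularine, followed by 4 days at 37°C, 5% CO2. Replicon RNA was quantified by single-step multiplex RT-PCR, and activity was taken as ΔCT versus the no-drug control to give EC90.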

[24] = system: Hepatitis C virus; assay: Ratio of EC90 for wild type HCV in viral replicon RNA-containing human HuH7 cells in absence of zedularine to EC90 wild type HCV in viral replicon RNA-containing human HuH7 cells in presence of zedularine; assay type: functional, Hepacivirus hominis, Huh-7; outline: as §2
[25] = system: Hepatitis C virus; assay: Antiviral activity against wild type HCV infected in human HuH7 cells assessed as inhibition of viral RNA replication after 4 days by replicon assay in presence of 100 uM DCTD inhibitor zedularine; assay type: functional, Hepacivirus hominis; conditions: Huh-7, 96 h; outline: as §2
[26] = system: Hepatitis C virus; assay: Antiviral activity against HCV harboring NS5B polymerase S282T mutation infected in human HuH7 cells assessed as inhibition of viral RNA replication after 4 days by replicon assay in presence of 100 uM DCTD inhibitor zedularine; assay type: functional, Hepacivirus hominis; conditions: Huh-7, 96 h; outline: as §3
[27] = system: Hepatocyte; assay: Metabolic stability in human hepatocytes assessed as PSI-6130 triphosphate half life at 2 uM
[28] = Activity of wild type HCV NS5B polymerase; design: species or system Hepacivirus hominis
Outline: (§4)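 De novo RNA synthesis by NS5B lacking 21 C-terminal residues, in 50 mM HEPES pH 7.5 with 5 mM MgCl2 and 2 mM DTT at 27°C. Template was unprimed minus-IRES RNA, 2.8 μg each of enzyme and template. CTP 10 μM, ATP and GTP 100 μM; 32P-UTP and inhibitor were varied. Aliquots were quenched with EDTA/NaCl/citrate.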

[29] = target: RNA-directed RNA polymerase (Hepacivirus hominis, UniProt O39930, S282T); assay: Inhibition of HCV NS5B polymerase S282T mutant assessed as incorporation of [alpha32P]UTP into newly synthesized RNA by liquid scintillation counting
RNA-directed RNA polymerase, sequence (O39930 entry or part of it S282T): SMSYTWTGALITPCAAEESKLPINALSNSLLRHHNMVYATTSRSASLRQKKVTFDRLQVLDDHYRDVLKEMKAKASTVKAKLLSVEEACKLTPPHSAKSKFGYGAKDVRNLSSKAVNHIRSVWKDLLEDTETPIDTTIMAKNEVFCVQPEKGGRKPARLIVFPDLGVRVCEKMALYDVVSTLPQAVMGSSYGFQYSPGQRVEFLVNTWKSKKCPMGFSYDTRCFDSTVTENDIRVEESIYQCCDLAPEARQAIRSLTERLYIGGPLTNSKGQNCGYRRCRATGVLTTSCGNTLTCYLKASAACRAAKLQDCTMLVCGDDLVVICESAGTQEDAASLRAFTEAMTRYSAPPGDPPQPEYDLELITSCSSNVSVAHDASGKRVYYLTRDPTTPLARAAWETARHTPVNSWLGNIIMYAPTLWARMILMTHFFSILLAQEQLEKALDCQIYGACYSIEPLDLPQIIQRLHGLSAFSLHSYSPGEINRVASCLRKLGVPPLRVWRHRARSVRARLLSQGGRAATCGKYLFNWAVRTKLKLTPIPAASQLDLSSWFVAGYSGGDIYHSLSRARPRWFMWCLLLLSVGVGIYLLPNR
Outline: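 S282T NS5B (C-terminal Δ21, E. coli-expressed) de novo RNA synthesis on an unprimed minus-IRES template at 27°C in 50 mM HEPES pH 7.5 with 5 mM MgCl2 and 2 mM DTT. CTP, ATP and GTP were fixed at 10, 100 and 100 μM, and 32P-UTP and inhibitor were varied. Timed aliquots were quenched with EDTA/NaCl/citrate stop solution. Steady-state competitive inhibition gave the Ki.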

[30] = Inhibition of wild type HCV NS5B polymerase assessed as incorporation of [alpha32P]UTP into newly synthesized RNA by liquid scintillation counting; design: species or system Hepacivirus hominis; outline: as §4
[31] = system: Hepatocyte; assay: Metabolic stability in human hepatocytes assessed as RO2433 triphosphate half life at 2 uM

`O=c1ncccn1[C@@H]1O[C@H](CO)[C@@H](O)[C@H]1O` [ZEBULARINE] showed an Activity [1] of 11.53 pmol, an Activity [2] of 28.62 pmol and an Activity [3] of 50%. For the same molecule, the Activity [4] was 0.22 pmol, the Activity [5] was 5.48 pmol and the Activity [6] was 31.74 pmol. For the same molecule, the Activity [7] was 3.53 pmol, the EC90 [8] was greater than 400 µM and the Activity [9] was 3.3 pmol. For the same molecule, the Activity [10] was 6.61 pmol, the Activity [11] was 0.88 pmol and the Activity [12] was 1.26 pmol. It also gave an Activity [13] of 0.79 pmol, an Activity [14] of 1.04 pmol and an Activity [15] of 0.27 pmol. It also gave an Activity [16] of 0.65 pmol, an Activity [17] of 4.79 pmol and an Activity [18] of 11.51 pmol. The Activity [19] was 1.33 pmol and the Activity [20] was 5.62 pmol.
For `C[C@@]1(F)[C@H](O)[C@@H](CO)O[C@H]1n1ccc(=O)[nH]c1=O`, the Activity [21] was “Not Active” and the EC90 [22] was greater than 100 µM.
Work on `C[C@@]1(F)[C@H](O)[C@@H](CO)O[C@H]1n1ccc(N)nc1=O` yielded an EC90 [23] of 23.8 µM, a Ratio [24] of 2.3 and an EC90 [22] of 4.9 µM. The EC90 [25] was 2.1 µM, the EC90 [26] was 8.9 µM and the t1/2 [27] was 4.7 h.
Molecule `C[C@@]1(F)[C@H](O)[C@@H](COP(=O)(O)OP(=O)(O)OP(=O)(O)O)O[C@H]1n1ccc(=O)[nH]c1=O` [GS-461203] has a Km [28] of 0.068 µM, a Ki [29] of 22 µM and a Ki [30] of 0.42 µM. The t1/2 [31] was 38 h.
In the case of `COC(=O)[C@H](C)NP(=O)(OC[C@H]1O[C@@H](n2ccc(=O)[nH]c2=O)[C@](C)(F)[C@@H]1O)Oc1ccccc1` (stereo partly specified), the EC90 [23] is reported as 34.7 µM and the EC90 [22] is reported as 1.6 µM.
With `C[C@@]1(F)[C@H](O)[C@@H](COP(=O)(O)OP(=O)(O)OP(=O)(O)O)O[C@H]1n1ccc(N)nc1=O` [PSI-6130-TP] the Ki [29] was 0.31 µM and the Ki [30] was 0.059 µM.
